Key:
[1] = Inhibition of Hepatitis C virus genotype 1a H77 recombinant NS3/4A protease expressed in Escherichia coli BL21 (DE3) cell using Ac-Asp-Glu-Asp(EDANS)-Glu-Glu-Abu[C(O)-O]-Ala-Ser-Lys(DABCYL)-NH2 as substrate by FRET assay; design: species or system Hepatitis C virus (isolate H77)
[2] = Cytotoxicity against human HuH7 cells; assay type: cell-based; conditions: Huh-7 cells
Hepatitis C virus = experiment: Antiviral activity against Hepatitis C virus genotype 1b Con1 after 4 days by cell-based replicon assay; assay type: functional, organism-based, Hepacivirus hominis; conditions: isolate Con1, 96 h
[3] = AUC in intraduodenally dosed Sprague-Dawley rat plasma measured over 4 hrs by LC/MS/MS analysis; assay type: ADME, organism-based; design: time < 4 hr, route intraduodenal; conditions: Sprague-Dawley, plasma
Summary of the method: (§1)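 Abbreviated rat screen: surgically prepared rats were dosed intraduodenally. Plasma was sampled over 4 h, and liver was collected at the 4 h end point. Plasma was precipitated with two volumes of ACN plus internal standard. Liver was weighed and homogenized in 2 volumes of 20% Hanks buffered salt solution/80% ACN. Both were quantified by LC/MS/MS.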

Liver = experiment: Drug uptake in intraduodenally dosed Sprague-Dawley rat liver measured per gm of tissue over 4 hrs by LC/MS/MS analysis; assay type: ADME, organism-based; conditions: in vivo, other; summary of the method: as §1

Row | Structure (SMILES) | IC50 [1] [nM] | EC50 (Hepatitis C virus) [nM] | AUC at 4 h [3] [µM·h] | Drug uptake (Liver) [ng] | CC50 [2] [nM]
1 | C=C[C@@H]1C[C@]1(NC(=O)[C@@H]1C[C@@H](Oc2nccc3cc(N4CCOCC4)ccc23)CN1C(=O)[C@@H](NC(=O)OC(C)(C)C)C(C)(C)C)C(=O)NS(=O)(=O)C1CC1 | 3 | 26 | 0.46 | 1018 | > 100000
2 | C=C[C@@H]1C[C@]1(NC(=O)[C@@H]1C[C@@H](Oc2cc(-c3ccccc3)nc3cc(OC)ccc23)CN1C(=O)[C@@H](NC(=O)OC(C)(C)C)C(C)(C)C)C(=O)NS(C)(=O)=O | 36 | 600 |  |  | 
3 | C=C[C@@H]1C[C@]1(NC(=O)[C@@H]1C[C@@H](Oc2nccc3cccc(C)c23)CN1C(=O)[C@@H](NC(=O)OC(C)(C)C)C(C)(C)C)C(=O)NS(=O)(=O)C1CC1 | 149 | 500 |  |  | > 100000
4 | C=C[C@@H]1C[C@]1(NC(=O)[C@@H]1C[C@@H](Oc2cc(-c3ccccc3)nc3cc(OC)ccc23)CN1C(=O)CNC(=O)OC(C)(C)C)C(=O)NS(=O)(=O)C1CC1 | 16 | 893 |  |  | 
5 | C=C[C@@H]1C[C@]1(NC(=O)[C@@H]1C[C@@H](Oc2cc(-c3ccccc3)nc3cc(OC)ccc23)CN1C(=O)[C@@H](NC(=O)OC(C)(C)C)C(C)(C)C)C(=O)NS(=O)(=O)C1CCC1 | 7 | 29 |  |  | 
6 | C=C[C@@H]1C[C@]1(NC(=O)[C@@H]1C[C@@H](Oc2ccncc2)CN1C(=O)[C@@H](NC(=O)OC(C)(C)C)C(C)(C)C)C(=O)NS(=O)(=O)C1CC1 | 84 | 25000 |  |  | 
7 | C=C[C@@H]1C[C@]1(NC(=O)[C@@H]1C[C@@H](Oc2nc(-c3ccccc3)cc3cc(OC)ccc23)CN1C(=O)[C@@H](NC(=O)OC(C)(C)C)C(C)(C)C)C(=O)NS(=O)(=O)C1CC1 | 1 | 4 | 1.11 | 72910 | 13000
8 | C=C[C@@H]1C[C@]1(NC(=O)[C@@H]1C[C@@H](Oc2cc(-c3ccccc3)nc3cc(OC)ccc23)CN1C(=O)[C@@H](NC(=O)OC(C)(C)C)C(C)(C)C)C(=O)NS(=O)(=O)C1CCCCC1 | 149 | 210 |  |  | 
9 | C=C[C@@H]1C[C@]1(NC(=O)[C@@H]1C[C@@H](Oc2ccnc(-c3ccccc3)c2)CN1C(=O)[C@@H](NC(=O)OC(C)(C)C)C(C)(C)C)C(=O)NS(=O)(=O)C1CC1 | 10 | 267 |  | 319 | 
10 | C=C[C@@H]1C[C@]1(NC(=O)[C@@H]1C[C@@H](Oc2ccc3ccccc3n2)CN1C(=O)[C@@H](NC(=O)OC(C)(C)C)C(C)(C)C)C(=O)NS(=O)(=O)C1CC1 | 23 | 268 | 0.279 | 52094 | 
11 | C=C[C@@H]1C[C@]1(NC(=O)[C@@H]1C[C@@H](Oc2cc(-c3ccccc3)nc3cc(OC)ccc23)CN1C(=O)[C@@H](NC(=O)OC(C)(C)C)C(C)(C)C)C(=O)NS(=O)(=O)C(C)C | 19 | 97 |  |  | 
12 | C=C[C@@H]1C[C@]1(NC(=O)[C@@H]1C[C@@H](Oc2nccc3cc(-n4cccn4)ccc23)CN1C(=O)[C@@H](NC(=O)OC(C)(C)C)C(C)(C)C)C(=O)NS(=O)(=O)C1CC1 | 4 | 64 |  |  | 94000
13 | C=C[C@@H]1C[C@]1(NC(=O)[C@@H]1C[C@@H](Oc2cc(-c3ccccc3)nc3cc(OC)ccc23)CN1C(=O)[C@@H](NC(=O)OC)C(C)(C)C)C(=O)NS(=O)(=O)C1CC1 | 1 | 32 | 0.009 | 156 | 
14 | C=C[C@@H]1C[C@]1(NC(=O)[C@@H]1C[C@@H](Oc2nccc3cc(C(=O)N(C)C)ccc23)CN1C(=O)[C@@H](NC(=O)OC(C)(C)C)C(C)(C)C)C(=O)NS(=O)(=O)C1CC1 | 476 | 11000 |  |  | > 100000
15 | C=C[C@@H]1C[C@]1(NC(=O)[C@@H]1C[C@@H](Oc2ncc(Cl)c3ccccc23)CN1C(=O)[C@@H](NC(=O)OC(C)(C)C)C(C)(C)C)C(=O)NS(=O)(=O)C1CC1 | 8 | 41 |  |  | 45000
16 | C=C[C@@H]1C[C@]1(NC(=O)[C@@H]1C[C@@H](Oc2nc(-c3ccccc3)cc3ccccc23)CN1C(=O)[C@@H](NC(=O)OC(C)(C)C)C(C)(C)C)C(=O)NS(=O)(=O)C1CC1 | 3 | 9 |  |  | 12000
17 | COc1ccc2c(O[C@@H]3C[C@@H](C(=O)NC4(C(=O)NS(=O)(=O)C5CC5)CC4)N(C(=O)[C@@H](NC(=O)OC(C)(C)C)C(C)(C)C)C3)cc(-c3ccccc3)nc2c1 | 12 | 437 |  |  | 
18 | C=C[C@@H]1C[C@]1(NC(=O)[C@@H]1C[C@@H](Oc2nccc3c(N4CCOCC4)cccc23)CN1C(=O)[C@@H](NC(=O)OC(C)(C)C)C(C)(C)C)C(=O)NS(=O)(=O)C1CC1 | 96 | 966 |  |  | > 100000
19 | C=C[C@@H]1C[C@]1(NC(=O)[C@@H]1C[C@@H](Oc2ncc(C)c3ccccc23)CN1C(=O)[C@@H](NC(=O)OC(C)(C)C)C(C)(C)C)C(=O)NS(=O)(=O)C1CC1 | 1 | 50 | 0.2 | 97240 | 71000
20 | C=C[C@@H]1C[C@]1(NC(=O)[C@@H]1C[C@@H](Oc2nccc3c(F)cccc23)CN1C(=O)[C@@H](NC(=O)OC(C)(C)C)C(C)(C)C)C(=O)NS(=O)(=O)C1CC1 | 55 | 94 |  |  | > 100000
21 | C=C[C@@H]1C[C@]1(NC(=O)[C@@H]1C[C@@H](Oc2cc(-c3ccccc3)nc3cc(OC)ccc23)CN1C(=O)[C@@H](NC(=O)OC(C)(C)C)C(C)(C)C)C(=O)NS(=O)(=O)c1ccccc1 | 8 | 20 |  |  | 
22 | C=C[C@@H]1C[C@]1(NC(=O)[C@@H]1C[C@@H](Oc2cc(-c3ccccc3)nc3cc(OC)ccc23)CN1C(=O)[C@@H](N)C(C)(C)C)C(=O)NS(=O)(=O)C1CC1 | 30 | 860 |  |  | 
23 | C=C[C@@H]1C[C@]1(NC(=O)[C@@H]1C[C@@H](Oc2cc(-c3ccccc3)nc3cc(OC)ccc23)CN1C(=O)[C@@H](NC(=O)OC(C)(C)C)C(C)(C)C)C(=O)NS(=O)(=O)CC | 6 | 133 |  |  | 
24 | C=C[C@@H]1C[C@]1(NC(=O)[C@@H]1C[C@@H](Oc2cc(-c3ccccc3)nc3cc(OC)ccc23)CN1C(=O)[C@@H](NC(=O)OC(C)(C)C)C(C)(C)C)C(=O)NS(=O)(=O)C1CCCC1 | 71 | 170 |  |  | 
25 | C=C[C@@H]1C[C@]1(NC(=O)[C@@H]1C[C@@H](Oc2nccc3cc(C(C)(C)C)ccc23)CN1C(=O)[C@@H](NC(=O)OC(C)(C)C)C(C)(C)C)C(=O)NS(=O)(=O)C1CC1 | 31 | 209 |  |  | 15000

Now from value to compound, other results behind:

Row | IC50 [1] [nM] | EC50 (Hepatitis C virus) [nM] | AUC at 4 h [3] [µM·h] | Drug uptake (Liver) [ng] | Structure (SMILES) | CC50 [2] [nM]
26 | 4 | 586 |  |  | C=C[C@@H]1C[C@]1(NC(=O)[C@@H]1C[C@@H](Oc2nccc3cc(C#N)ccc23)CN1C(=O)[C@@H](NC(=O)OC(C)(C)C)C(C)(C)C)C(=O)NS(=O)(=O)C1CC1 | > 100000
27 | 4 | 100 |  |  | C=C[C@@H]1C[C@]1(NC(=O)[C@@H]1C[C@@H](Oc2nccc3cc(C)ccc23)CN1C(=O)[C@@H](NC(=O)OC(C)(C)C)C(C)(C)C)C(=O)NS(=O)(=O)C1CC1 | 92000
28 | 5000 |  | 0.25 | 3058 | C=C[C@@H]1C[C@]1(NC(=O)[C@@H]1C[C@H](Oc2nccc3cc(OC)ccc23)CN1C(=O)[C@@H](NC(=O)OC(C)(C)C)C(C)(C)C)C(=O)NS(=O)(=O)C1CC1 | 
29 | 3 | 67 |  |  | C=C[C@@H]1C[C@]1(NC(=O)[C@@H]1C[C@@H](Oc2nccc3cc(O)ccc23)CN1C(=O)[C@@H](NC(=O)OC(C)(C)C)C(C)(C)C)C(=O)NS(=O)(=O)C1CC1 | > 100000
30 | 36 | 833 |  |  | C=C[C@@H]1C[C@]1(NC(=O)[C@@H]1C[C@@H](Oc2nccc3cc(Cl)ccc23)CN1C(=O)[C@@H](NC(=O)OC(C)(C)C)C(C)(C)C)C(=O)NS(=O)(=O)C1CC1 | 44000
31 | 7 | 100 |  |  | C=C[C@@H]1C[C@]1(NC(=O)[C@@H]1C[C@@H](Oc2nccc3ccc(C)cc23)CN1C(=O)[C@@H](NC(=O)OC(C)(C)C)C(C)(C)C)C(=O)NS(=O)(=O)C1CC1 | 86000
32 | 5 | 26 | 0.015 | 620 | C=C[C@@H]1C[C@]1(NC(=O)[C@@H]1C[C@@H](Oc2ccnc3cc(OC)ccc23)CN1C(=O)[C@@H](NC(=O)OC(C)(C)C)C(C)(C)C)C(=O)NS(=O)(=O)C1CC1 | 
33 | 87 | 117 | 1.46 | 69560 | C=C[C@@H]1C[C@]1(NC(=O)[C@@H]1C[C@@H](Oc2nccc3cc(F)ccc23)CN1C(=O)[C@@H](NC(=O)OC(C)(C)C)C(C)(C)C)C(=O)NS(=O)(=O)C1CC1 | > 100000
34 | 3 | 12 | 1.83 | 14630 | C=C[C@@H]1C[C@]1(NC(=O)[C@@H]1C[C@@H](Oc2nccc3cc(OCC)ccc23)CN1C(=O)[C@@H](NC(=O)OC(C)(C)C)C(C)(C)C)C(=O)NS(=O)(=O)C1CC1 | 74000
35 | 2 | 18 | 0.11 | 2319 | C=C[C@@H]1C[C@]1(NC(=O)[C@@H]1C[C@@H](Oc2ncnc3cc(OC)ccc23)CN1C(=O)[C@@H](NC(=O)OC(C)(C)C)C(C)(C)C)C(=O)NS(=O)(=O)C1CC1 | > 100000
36 | 5 | 40 | 6.36 | 160300 | C=C[C@@H]1C[C@]1(NC(=O)[C@@H]1C[C@@H](Oc2nccc3c(C)cccc23)CN1C(=O)[C@@H](NC(=O)OC(C)(C)C)C(C)(C)C)C(=O)NS(=O)(=O)C1CC1 | 89000

— ChEMBL document CHEMBL3124900, “Discovery and early clinical evaluation of BMS-605339, a potent and orally efficacious tripeptidic acylsulfonamide NS3 protease inhibitor for the treatment of hepatitis C virus infection” (J Med Chem, 2014)
